Data taken from ChEMBL document CHEMBL4477216, “Discovery and Optimization of Small Molecule Splicing Modifiers of Survival Motor Neuron 2 as a Treatment for Spinal Muscular Atrophy” (J Med Chem, 2016).

Tests used:
Homo sapiens [1] = organism: Homo sapiens; experiment: Inhibition of mRNA splicing of SMN2 exon 7 in GM03813 fibroblasts derived from SMA patient assessed as compound concentration required to increase SMN protein level by 1.5 times after 24 hrs by HTRF assay
Homo sapiens [2] = organism: Homo sapiens; experiment: Inhibition of mRNA splicing of human SMN2 exon 7 transfected in HEK293H cells assessed as compound concentration required to increase full-length SMN2 mRNA level by 1.5 times after 24 hrs by RT-qPCR analysis relative to GAPDH; assay type: cell-based
In short: (§1)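 HEK293H cells stably carrying the SMN2 minigene (exon 6 to 5' exon 8 fused to firefly luciferase) were plated and held for 6 h, then treated 24 h in duplicate at varying concentrations (0.5% DMSO). Full-length minigene mRNA and GAPDH were quantified by TaqMan RT-qPCR using actual PCR efficiencies. Results were normalized to GAPDH and DMSO and expressed as fold change versus DMSO.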

Homo sapiens [3] = organism: Homo sapiens; experiment: Inhibition of mRNA splicing of SMN2 exon 7 in GM03813 fibroblasts derived from SMA patient assessed as maximum fold increase of SMN protein level by 1.5 times after 24 hrs by HTRF assay relative to control
[4] = AUC (0 to 6 hrs) in Sprague-Dawley rat at 10 mg/kg, po; assay type: ADME, organism-based; set-up: dose 10 mg/kg, time < 6 hr, route oral; conditions: in vivo
In short: (§2)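 Male Sprague-Dawley rats got a single oral 10 mg/kg dose as a suspension in 0.5% hydroxypropyl methylcellulose with 0.1% Tween-80. Plasma was sampled at several time points up to 6 h post dose to give AUC0-6h. Total brain concentration was taken at 6 h to give the brain/plasma ratio.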

[5] = Protein binding in human plasma; assay type: ADME, cell-free; conditions: read-out: PPB (converted)
[6] = Apparent permeability in human Caco2 cells; assay type: ADME, cell-based; conditions: Caco-2
In short: (§3)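 Bidirectional permeability was measured across a Caco-2 cell monolayer. Papp was reported, and efflux was expressed as the B-A/A-B ratio.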

[7] = Ratio of drug level in brain to plasma of Sprague-Dawley rat at 10 mg/kg, po measured at 6 hrs; assay type: ADME, organism-based; conditions: brain and plasma, read-out: BPR; in short: as §2
[8] = Efflux ratio of apparent permeability from basolateral to apical over apical to basolateral side in human Caco2 cells; assay type: ADME, cell-based; conditions: Caco-2; in short: as §3
Homo sapiens [9] = organism: Homo sapiens; experiment: Inhibition of mRNA splicing of human SMN2 exon 7 transfected in HEK293H cells assessed as maximum fold of increase in full-length SMN2 mRNA level after 24 hrs by RT-qPCR analysis relative to GAPDH; assay type: cell-based; in short: as §1
Homo sapiens [10] = organism: Homo sapiens; experiment: Inhibition of mRNA splicing of human SMN2 exon 7 transfected in HEK293H cells assessed as maximum fold of increase in full-length SMN2 mRNA level after 24 hrs by RT-qPCR analysis relative to control; assay type: cell-based; in short: as §1
Homo sapiens [11] = organism: Homo sapiens; experiment: Inhibition of mRNA splicing of human SMN2 exon 7 transfected in HEK293H cells assessed as compound concentration required to increase full-length SMN2 mRNA level by 1.5 times after 24 hrs by RT-qPCR analysis; assay type: cell-based; in short: as §1

Row | SMILES | EC1.5 (Homo sapiens [1]) [nM] | EC1.5 (Homo sapiens [2]) [nM] | other results
1 | Cc1cn2cc(-c3cc(=O)n4cc(N5CCNCC5)ccc4n3)nc2c(C)n1 | 430 | 180 | –
2 | COc1ccc(-c2cc3ccc(N4CCNCC4)cc3c(=O)[nH]2)cc1OC | > 10000 | 1400 | fold change (FC) (Homo sapiens [3]): 1.2
3 | COc1ccc(-c2cc(=O)n3cc(N4CCNCC4)ccc3c2)cc1OC | 2500 | 920 | fold change (FC) (Homo sapiens [3]): 1.6
4 | COc1ccc(-c2cc3ccc(N4CCNCC4)cc3oc2=O)cc1 | > 10000 | 2000 | fold change (FC) (Homo sapiens [3]): 1.1
5 | Cc1cn2cc(-c3cc4ccc(N5CCN[C@@H](C(C)C)C5)cc4oc3=O)nc2c(C)n1 | 76 | 23 | –
6 | Cc1cn2cc(-c3cc4ccc(N5CCN(C)CC5)cc4c(=O)o3)nc2cn1 | 120 | – | AUC(0-t) at 6 h [4]: < 10 ng·h/mL
7 | Cc1cn2nc(-c3cc(=O)n4cc(N5CCNCC5)ccc4n3)cc2c(C)n1 | 31 | 6 | AUC(0-t) at 6 h [4]: 380 ng·h/mL; fraction unbound [5]: 0.3; Papp [6]: 14 ×10⁻⁶ cm/s; Kp at 6 h [7]: < 0.1; efflux ratio [8]: 2.8
8 | CN(C)c1ccc2cc(-c3nc4ccccc4o3)c(=O)oc2c1 | – | 22000 | fold change (FC) (Homo sapiens [9]): 1.5; fold change (FC) (Homo sapiens [10]): 1.2; EC1.5 (Homo sapiens [11]): > 32 µM
9 | Cc1cn2cc(-c3cc4ccc(N5CCNCC5)cc4oc3=O)nc2cn1 | 5 | 2 | –
10 | Cc1cn2cc(-c3cc4ccc(N5CCN[C@@H](C)C5)cc4oc3=O)nc2c(C)n1 | 5 | 1 | –
11 | CCc1ccc2nc(-c3cc4ccc(N5CCNCC5)cc4oc3=O)cn2c1 | > 10000 | 2700 | –
12 | O=c1oc2cc(N3CCNCC3)ccc2cc1-c1nc2ccccc2s1 | > 10000 | 1000 | fold change (FC) (Homo sapiens [3]): 1
13 | COc1ccc(-c2cc3ccc(N4CCNCC4)nc3oc2=O)cc1OC | > 10000 | 8800 | fold change (FC) (Homo sapiens [3]): 1
14 | Cc1cn2cc(-c3cc4ccc(N5CCN(CCCF)[C@@H](C)C5)cc4oc3=O)nc2c(C)n1 | 60 | 19 | –
15 | Cc1cc2oc(-c3cc4ccc(N5CCNCC5)cc4oc3=O)cc2c(C)n1 | > 10000 | 1500 | –
16 | O=c1oc2cc(N3CCNCC3)ccc2cc1-c1ccccc1 | > 10000 | > 32000 | fold change (FC) (Homo sapiens [3]): 1
17 | O=c1oc2cc(N3CCNCC3)ccc2cc1-c1nc2ccccc2o1 | > 10000 | 8700 | fold change (FC) (Homo sapiens [9]): 25; fold change (FC) (Homo sapiens [3]): 1; fold change (FC) (Homo sapiens [10]): 7; EC1.5 (Homo sapiens [11]): 10 µM
18 | Cc1cn2cc(-c3cc4ccc(N5CCC(N(C)C)CC5)cc4oc3=O)nc2c(C)n1 | 61 | 11 | –
19 | Cc1cn2nc(-c3cc4ccc(C5CCN(C)CC5)cc4oc3=O)cc2c(C)n1 | > 10000 | > 10000 | –
20 | O=c1oc2cc(N3CCCCC3)ccc2cc1-c1nc2ccccc2o1 | – | > 32000 | fold change (FC) (Homo sapiens [9]): 1; fold change (FC) (Homo sapiens [10]): 1; EC1.5 (Homo sapiens [11]): > 32 µM

Row | SMILES | EC1.5 (Homo sapiens [1]) [nM] | EC1.5 (Homo sapiens [2]) [nM] | other results
21 | O=c1oc2cc(N3CCNCC3)ccc2cc1-c1cn2ccncc2n1 | 120 | 70 | –
22 | CCN1CCN(c2ccc3cc(-c4cn5cc(C)nc(C)c5n4)c(=O)oc3c2)CC1 | 62 | 10 | –
23 | Cc1cn2cc(-c3cc4ccc(N5CCN6CCC[C@H]6C5)cc4oc3=O)nc2c(C)n1 | 66 | 21 | –
24 | COc1ccc(-c2cnc3cc(N4CCNCC4)ccn3c2=O)cc1OC | > 10000 | 3200 | fold change (FC) (Homo sapiens [3]): 1
25 | Cc1cn2cc(-c3cc4ccc(CCCN(C)C)cc4oc3=O)nc2c(C)n1 | 220 | 58 | –
26 | COc1ccc(-c2cc3ccc(N4CCNCC4)cc3c(=O)o2)cc1OC | 290 | 80 | fold change (FC) (Homo sapiens [3]): 1.6
27 | Cc1cn2cc(-c3cc4ccc(N5CCNCC5)cc4oc3=O)cc2c(C)n1 | 29 | 4 | –
28 | Cc1cn2cc(-c3cc4ccc(N5CC[C@H]6CNC[C@H]65)cc4oc3=O)nc2c(C)n1 | 640 | 28 | –
29 | Cc1cn2cc(-c3cc4ccc(N5CCN(C(C)(C)C)CC5)cc4oc3=O)nc2c(C)n1 | > 10000 | 59 | –
30 | CCc1nc(C)cn2cc(-c3cc4ccc(N5CCNCC5)cc4oc3=O)nc12 | 210 | 10 | –
31 | Cc1cc2cc(-c3cc4ccc(N5CCNCC5)cc4oc3=O)oc2c(C)n1 | 16 | 4 | –
32 | Cc1cn2nc(-c3cc(=O)n4cc(N5CCN(C)CC5)ccc4n3)cc2cn1 | 300 | – | AUC(0-t) at 6 h [4]: < 10 ng·h/mL
33 | Cc1cn2cc(-c3cc4ccc(N5CCN(C)CC5)cc4oc3=O)nc2cn1 | 69 | – | AUC(0-t) at 6 h [4]: < 10 ng·h/mL; fraction unbound [5]: 0.03; Papp [6]: 2.7 ×10⁻⁶ cm/s; efflux ratio [8]: 0.74
34 | COc1ccc(-c2cc3ccc(N4CCNCC4)cn3c(=O)n2)cc1OC | > 10000 | > 10000 | fold change (FC) (Homo sapiens [3]): 1
35 | Cc1cn2cc(-c3cc4ccc(N5CCNCC5)cc4oc3=O)nc2c(C)n1 | 15 | 2 | AUC(0-t) at 6 h [4]: 340 ng·h/mL; Kp at 6 h [7]: 6.5
36 | Cc1cn2cc(-c3cc4ccc(N5CCN[C@H](C)C5)cc4oc3=O)nc2c(C)n1 | 13 | 3 | –
37 | Cc1cn2nc(-c3cc(=O)n4cc(N5CCN6CCC[C@H]6C5)ccc4n3)cc2c(C)n1 | 150 | 120 | –
38 | O=c1oc2cc(N3CCNCC3)ccc2cc1-c1cn2ccccc2n1 | > 10000 | 380 | fold change (FC) (Homo sapiens [3]): 1.3
39 | Cc1cn2cc(-c3cc4ccc(N5CCNCC5)cc4c(=O)o3)nc2c(C)n1 | 39 | 8 | AUC(0-t) at 6 h [4]: 280 ng·h/mL; fraction unbound [5]: 0.1; Papp [6]: 4.4 ×10⁻⁶ cm/s; Kp at 6 h [7]: 0.6; efflux ratio [8]: 2.6
40 | Cc1cn2cc(-c3cc4ccc(C5CCN(C)CC5)cc4oc3=O)nc2c(C)n1 | 50 | 11 | –

Row | SMILES | EC1.5 (Homo sapiens [1]) [nM] | EC1.5 (Homo sapiens [2]) [nM] | other results
41 | Cc1cn2nc(-c3cc(=O)n4cc(N5CCN[C@@H](C)C5)ccc4n3)cc2c(C)n1 | 160 | 19 | –
42 | COc1ccc(-c2cn3ccc(N4CCNCC4)cc3nc2=O)cc1OC | > 10000 | > 10000 | fold change (FC) (Homo sapiens [3]): 1
43 | O=c1oc2cc(N3CCOCC3)ccc2cc1-c1nc2ccccc2o1 | – | > 32000 | fold change (FC) (Homo sapiens [9]): 1; fold change (FC) (Homo sapiens [10]): 1.1; EC1.5 (Homo sapiens [11]): > 32 µM
44 | Cc1cn2nc(-c3cc(=O)n4cc(N5CCN(C6CC6)CC5)ccc4n3)cc2c(C)n1 | 690 | 380 | –
45 | O=c1oc2cc(N3CCNCC3)ccc2cc1-c1nc2ccccc2[nH]1 | > 10000 | 430 | fold change (FC) (Homo sapiens [3]): 1.2
46 | Cc1cn2cc(-c3cc4ccc(N5C[C@H]6CNC[C@H]6C5)cc4oc3=O)nc2c(C)n1 | 13 | 1 | –
47 | Cc1ccc2nc(-c3cc4ccc(N5CCNCC5)cc4oc3=O)cn2c1 | 160 | 140 | –
48 | O=c1oc2cc(N3CCNCC3)ccc2cc1-c1cn2ccsc2n1 | 360 | 110 | fold change (FC) (Homo sapiens [3]): 1.5
49 | Cc1cn2cc(-c3cc4ccc(N5CCN(CCF)[C@@H](C)C5)cc4oc3=O)nc2c(C)n1 | 450 | 37 | –
50 | COc1ccc(-c2cc(=O)n3cc(N4CCNCC4)ccc3n2)cc1OC | 830 | 120 | fold change (FC) (Homo sapiens [3]): 1.6
51 | Cc1cn2nc(-c3cc(=O)n4cc(N5CCC(N(C)C)CC5)ccc4n3)cc2c(C)n1 | 130 | 20 | –
52 | COc1ccc(-c2nc3ccc(N4CCNCC4)cc3[nH]c2=O)cc1OC | > 10000 | 2200 | fold change (FC) (Homo sapiens [3]): 1.1
53 | COc1ccc(-c2cc3ccc(N4CCNCC4)cc3oc2=O)cc1OC | > 10000 | 620 | fold change (FC) (Homo sapiens [3]): 1.3
54 | Cc1cn2cc(-c3cc4ccc(N5CCNCC5)cc4oc3=O)ccc2n1 | 66 | 5 | –
55 | Cc1cn2nc(-c3cc(=O)n4cc(C5CCN(C)CC5)ccc4n3)cc2c(C)n1 | 210 | 53 | –
56 | Cc1cn2cc(-c3cc4ccc(N5CCN(C)[C@@H](C)C5)cc4oc3=O)nc2c(C)n1 | 63 | – | AUC(0-t) at 6 h [4]: 260 ng·h/mL; Kp at 6 h [7]: 19
57 | Cc1cn2cc(-c3cc4ccc(N5CCN(C)CC5)cc4oc3=O)nc2c(C)n1 | 31 | 18 | AUC(0-t) at 6 h [4]: 530 ng·h/mL; fraction unbound [5]: 0.03; Papp [6]: 1.4 ×10⁻⁶ cm/s; Kp at 6 h [7]: 0.7; efflux ratio [8]: 1.1
58 | Cc1cn2nc(-c3cc(=O)n4cc(N5CCN[C@H](C)C5)ccc4n3)cc2c(C)n1 | 71 | 11 | –
59 | Cc1cn2cc(-c3cc(=O)n4cc(N5CCNCC5)ccc4n3)cc(C)c2n1 | 60 | 48 | –
